Assay results taken from ChEMBL document CHEMBL4665752, “Synthesis and Antifungal Activity of Chromones and Benzoxepines from the Leaves of Ptaeroxylon obliquum” (2020).
≈ marks a conversion by molar mass, not a printed value.

How the values were obtained:
Type in all cases: functional
[1] = test system: Cryptococcus neoformans; assay: Antifungal activity against Cryptococcus neoformans after 24 hrs by microdilution assay
Outline: (§1)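 Broth microdilution in triplicate; compounds in DMSO, serially diluted in sterile distilled water, final 25 to 0.2 μg/mL; fungi kept on Sabouraud dextrose agar, inocula diluted in Sabouraud dextrose broth. p-Iodonitrotetrazolium violet (0.2 mg/mL stock) added as growth indicator; incubation 35 °C, 100% relative humidity. MIC = lowest concentration inhibiting growth, read at 24 and 48 h. Amphotericin B positive, DMSO negative control.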

[2] = test system: Cryptococcus neoformans; assay: Antifungal activity against Cryptococcus neoformans after 48 hrs by microdilution assay; outline: as §1
[3] = test system: Candida albicans; assay: Antifungal activity against Candida albicans ATCC 10231 after 48 hrs by microdilution assay; outline: as §1
[4] = test system: Candida albicans; assay: Antifungal activity against Candida albicans ATCC 10231 after 24 hrs by microdilution assay; outline: as §1

| MIC [1] [µM] | MIC [2] [µM] | MIC [3] [µM] | MIC [4] [µM] | SMILES |
| --- | --- | --- | --- | --- |
| 5.7 (≈ 1.56 µg/mL) | 5.7 (≈ 1.56 µg/mL) | 11.4 (≈ 3.13 µg/mL) | 11.4 (≈ 3.13 µg/mL) | Cc1cc(=O)c2c(O)cc3c(c2o1)CC=C(CO)CO3 |
| 5.7 (≈ 1.56 µg/mL) | 5.7 (≈ 1.56 µg/mL) | 11.4 (≈ 3.13 µg/mL) | 11.4 (≈ 3.13 µg/mL) | Cc1cc(=O)c2c(O)c3c(cc2o1)OCC(CO)=CC3 |
| 13.5 (≈ 3.14 µg/mL) | 13.5 (≈ 3.14 µg/mL) | 13.5 (≈ 3.14 µg/mL) | 13.5 (≈ 3.14 µg/mL) | C=CCc1c(O)cc(O)c2c(=O)cc(C)oc12 |
| 21.7 (≈ 6.26 µg/mL) | 43.3 (≈ 12.5 µg/mL) | 86.7 (≈ 25 µg/mL) | 86.7 (≈ 25 µg/mL) | C=CCc1c2c(c(O)c(C(C)=O)c1OC)C=CC(C)(C)O2 |
| 10.5 (≈ 3.13 µg/mL) | 10.5 (≈ 3.13 µg/mL) | 83.8 (≈ 25 µg/mL) | 41.9 (≈ 12.5 µg/mL) | C=CCc1c2c(c(O)c3c(=O)cc(C)oc13)C=CC(C)(C)O2 |
| 11.2 (≈ 3.12 µg/mL) | 11.2 (≈ 3.12 µg/mL) | 22.5 (≈ 6.26 µg/mL) | 11.2 (≈ 3.12 µg/mL) | COc1cc2c(c(OC)c1C(C)=O)CC=C(CO)CO2 |
| 9.9 (≈ 3.13 µg/mL) | 9.9 (≈ 3.13 µg/mL) | 9.9 (≈ 3.13 µg/mL) | 9.9 (≈ 3.13 µg/mL) | CC(=O)OCC1=CCc2c(cc(O)c3c(=O)cc(C)oc23)OC1 |
| 4.9 (≈ 1.55 µg/mL) | 4.9 (≈ 1.55 µg/mL) | 19.8 (≈ 6.26 µg/mL) | 19.8 (≈ 6.26 µg/mL) | CC(=O)OCC1=CCc2c(cc3oc(C)cc(=O)c3c2O)OC1 |
| 0.42 (≈ 0.388 µg/mL) | 0.42 (≈ 0.388 µg/mL) | 0.84 (≈ 0.776 µg/mL) | 0.42 (≈ 0.388 µg/mL) | C[C@@H]1[C@H](O)[C@@H](C)/C=C/C=C/C=C/C=C/C=C/C=C/C=C/[C@H](O[C@@H]2O[C@H](C)[C@@H](O)[C@H](N)[C@@H]2O)C[C@@H]2O[C@](O)(C[C@@H](O)C[C@@H](O)[C@H](O)CC[C@@H](O)C[C@@H](O)CC(=O)O[C@H]1C)C[C@H](O)[C@H]2C(=O)O [AMPHOTERICIN B] |
| 16.3 (≈ 3.13 µg/mL) | 16.3 (≈ 3.13 µg/mL) | 16.3 (≈ 3.13 µg/mL) | 16.3 (≈ 3.13 µg/mL) | Cc1cc(=O)c2c(O)cc(O)cc2o1 [NOREUGENIN] |
